Assay results: ChEMBL document CHEMBL4725282, “Discovery of a Conformationally Constrained Oxazolidinone with Improved Safety and Efficacy Profiles for the Treatment of Multidrug-Resistant Tuberculosis” (J Med Chem, 2020)
pIC50: −log10 of the molar value. ≈ marks a conversion by molar mass, not a printed value.

How the values were obtained:
[1] = test system: Mycobacterium tuberculosis; experiment: Antitubercular activity against Mycobacterium tuberculosis H37Rv incubated for 7 days by microplate alamar blue assay; format: functional; conditions: 168 h, time 7 day
Summary of the method: (§1)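 MIC determined by microplate alamar blue assay (MABA) following a published protocol.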

Vero = experiment: Cytotoxicity against African green monkey Vero cells assessed as reduction in cell viability measured after 48 hrs by MTT assay; format: cell-based; conditions: Chlorocebus sabaeus
Summary of the method: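 Cytotoxicity on Vero or HepG2 cells by MTT assay, run as previously reported.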

[2] = Inhibition of mitochondrial protein synthesis in rat H9c2 cells measured after 5 days by ELISA; format: cell-based; conditions: H9c2, 120 h
Summary of the method: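 H9C2 cells in DMEM with 10% FBS, seeded 1500/well. After 18 h, compound added at final 0.03–200 μM (3-fold series), then 5 days at 37 °C, 5% CO2; 0.5% DMSO negative control. MPS inhibition read by MitoBiogenesis In-Cell ELISA; IC50 calculated.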

[3] = Stability in CD-1 mouse liver microsome assessed as parent compound remaining at 1 uM measured after 30 mins in presence of NADPH by LC-MS/MS analysis; format: ADME; conditions: liver microsomes, read-out: Stabilty
Summary of the method: (§2)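 Liver microsomes (male CD-1 mouse or pooled human), 1 mg/mL protein, compound 1 µM, 37°C with shaking. Started with 1 mM NADPH or run without cofactor. Quenched with ice-cold ACN/MeOH containing internal standard. Parent quantified by LC-MS/MS; 30 min concentration normalised to time zero.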

[4] = Stability in CD-1 mouse liver microsome at 1 uM measured after 30 mins in absence of NADPH by LC-MS/MS analysis; format: ADME; conditions: microsomes, 0.5 h; summary of the method: as §2
[5] = test system: Mycobacterium tuberculosis; experiment: Antitubercular activity against Mycobacterium tuberculosis isolate 12525 incubated for 7 days by microplate alamar blue assay; format: functional; conditions: isolate 12525, 168 h, time 7 day; summary of the method: as §1
[6] = Terminal half life in Balb/c mouse at 25 mg/kg, po by LC-MS/MS analysis; format: ADME, organism-based; conditions: in vivo, read-out: beta t1/2 (converted)
Summary of the method: (§3)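 Female BALB/c mice, 20-25 g, five per route. Dosed 25 mg/kg p.o. in 0.5% carboxymethyl cellulose or 2.5 mg/kg i.v. in 10% DMSO/saline. Blood sampled 5 min-72 h (p.o.) or 2 min-48 h (i.v.), quantified by LC/MS/MS with ESI+. Parameters by non-compartmental analysis; F = (AUCpo×dose_iv)/(AUCiv×dose_po)×100%.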

[7] = Tmax in Balb/c mouse at 25 mg/kg, po by LC-MS/MS analysis; format: ADME, organism-based; conditions: in vivo; summary of the method: as §3
[8] = Cmax in Balb/c mouse at 25 mg/kg, po by LC-MS/MS analysis; format: ADME, organism-based; set-up: route oral, dose 25 mg/kg; conditions: in vivo
Summary of the method: (§4)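 Female BALB/c mice (20–25 g), five per route. Oral dose 25 mg/kg in 0.5% carboxymethyl cellulose; i.v. dose 2.5 mg/kg in 10% DMSO/physiological saline. Blood sampled 5 min–72 h after p.o. and 2 min–48 h after i.v. Analyte quantified by LC/MS/MS (ESI positive, C18, isocratic methanol/water). Parameters from non-compartmental analysis.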

[9] = AUC (0 to t) in Balb/c mouse at 25 mg/kg, po by LC-MS/MS analysis; format: ADME, organism-based; set-up: dose 25 mg/kg; conditions: in vivo; summary of the method: as §4
[10] = AUC (0 to infinity) in Balb/c mouse at 25 mg/kg, po by LC-MS/MS analysis; format: ADME, organism-based; set-up: route oral, time infinity, dose 25 mg/kg; conditions: in vivo; summary of the method: as §4
[11] = MRT (0 to t) in Balb/c mouse at 25 mg/kg, po by LC-MS/MS analysis; format: ADME, organism-based; conditions: in vivo; summary of the method: as §4
[12] = MRT (0 to infinity) in Balb/c mouse at 25 mg/kg, po by LC-MS/MS analysis; format: ADME, organism-based; conditions: in vivo; summary of the method: as §4
[13] = Mycobacterium tuberculosis, H37Rv, read-out: MIC

Structure (SMILES) | MIC [1, 13] | IC50 (Vero) | pIC50 [2] | further results
CC(=O)NC[C@@H]1OC(=O)N2c3cc(F)c(N4CCOCC4)cc3OC[C@@H]12 | 0.89 µg/mL (≈ 2.44 µM) | > 64 µg/mL | 4.29 | 
O=C1O[C@@H](CO)[C@@H]2COc3cc(N4CCSCC4)c(F)cc3N12 (racemic) | 3.79 µg/mL (≈ 11.1 µM) |  |  | 
CC(C)C(=O)NC[C@@H]1OC(=O)N2c3cc(F)c(N4CCSCC4)cc3OC[C@@H]12 | 0.1 µg/mL (≈ 0.244 µM) |  | < 4.00 | remaining at 0.5 h, 1 µM [3]: 6.02%; Stabilty [4]: Stable
NC[C@@H]1OC(=O)N2c3cc(F)c(N4CCSCC4)cc3OC[C@H]12 (racemic) | > 32 µg/mL |  |  | 
O=C(NC[C@@H]1OC(=O)N2c3cc(F)c(N4CCSCC4)cc3OC[C@@H]12)C1CCC1 | 0.03 µg/mL (≈ 0.0712 µM) |  | 4.27 | remaining at 0.5 h, 1 µM [3]: 4%; Stabilty [4]: Stable
CC(=O)NC[C@@H]1OC(=O)N2c3cc(F)c(N4CCSCC4)cc3OC[C@H]12 (racemic) | > 32 µg/mL |  |  | 
O=C(NC[C@@H]1OC(=O)N2c3cc(F)c(N4CC5(COC5)C4)cc3OC[C@@H]12)C1CC1 | 3.09 µg/mL (≈ 7.66 µM) |  |  | 
CC(=O)NC[C@@H]1OC(=O)N2c3cc(F)c(N4C5CCC4CSC5)cc3OC[C@@H]12 | 0.92 µg/mL (≈ 2.26 µM) | 58.5 µg/mL (≈ 144 µM) |  | 
O=C(NC[C@@H]1OC(=O)N2c3cc(F)c(N4CCSCC4)cc3OC[C@@H]12)c1ccncc1 | 0.16 µg/mL (≈ 0.36 µM) |  | < 4.00 | remaining at 0.5 h, 1 µM [3]: 20.8%; Stabilty [4]: Stable
CNC[C@@H]1OC(=O)N2c3cc(F)c(N4CCSCC4)cc3OC[C@@H]12 | > 32 µg/mL | 46.5 µg/mL (≈ 132 µM) |  | 
O=C1O[C@@H](Cn2ccnn2)[C@@H]2COc3cc(N4C5CCC4CSC5)c(F)cc3N12 | > 32 µg/mL | > 64 µg/mL |  | 
CC(=O)NC[C@@H]1OC(=O)N2c3ccc(N4CCSCC4)cc3OC[C@@H]12 | 0.79 µg/mL (≈ 2.17 µM) | > 64 µg/mL |  | 
O=C(NC[C@@H]1OC(=O)N2c3cc(F)c(N4C5CCC4CSC5)cc3OC[C@@H]12)C1CC1 | 0.98 µg/mL (≈ 2.26 µM) | > 64 µg/mL |  | 
O=C1O[C@@H](CNc2ccon2)[C@@H]2COc3cc(N4CCSCC4)c(F)cc3N12 | 0.03 µg/mL (≈ 0.0738 µM) |  | < 4.00 | remaining at 0.5 h, 1 µM [3]: 0%; Stabilty [4]: Stable
NC[C@@H]1OC(=O)N2c3cc(F)c(N4CCSCC4)cc3OC[C@@H]12 |  | 36 µg/mL (≈ 106 µM) | < 4.00 | MIC [1]: 0.03 µg/mL (≈ 0.0884 µM); remaining at 0.5 h, 1 µM [3]: 15.8%; Stabilty [4]: Stable
O=C(NC[C@@H]1OC(=O)N2c3cc(F)c(N4C5CCC4CSC5)cc3OC[C@@H]12)c1cnccn1 | > 32 µg/mL | 9.53 µg/mL (≈ 20.2 µM) |  | 
O=C(NC[C@@H]1OC(=O)N2c3cc(F)c(N4C5CCC4CSC5)cc3OC[C@@H]12)C1CCC1 | 0.97 µg/mL (≈ 2.17 µM) | 34.7 µg/mL (≈ 77.5 µM) |  | 
O=C1O[C@@H](CNc2ccon2)[C@@H]2COc3cc(N4C5CCC4CSC5)c(F)cc3N12 | 2.52 µg/mL (≈ 5.83 µM) | > 64 µg/mL |  | 
CC(=O)N(C)C[C@@H]1OC(=O)N2c3cc(F)c(N4CCSCC4)cc3OC[C@@H]12 | > 1 µg/mL |  |  | 
CO[C@H]1/C=C/O[C@@]2(C)Oc3c(C)c(O)c4c(O)c(c(/C=N/N5CCN(C)CC5)c(O)c4c3C2=O)NC(=O)/C(C)=C\C=C\[C@H](C)[C@H](O)[C@@H](C)[C@@H](O)[C@@H](C)[C@H](OC(C)=O)[C@@H]1C [RIFAMPIN] |  |  |  | MIC [5]: > 10 µg/mL

Structure (SMILES) | MIC [1, 13] | IC50 (Vero) | pIC50 [2] | further results
CC(=O)NC[C@@H]1OC(=O)N2c3cc(F)c(N4CCSCC4)cc3OC[C@@H]12 (racemic) |  |  |  | MIC [1]: 0.16 µg/mL (≈ 0.419 µM)
COC(=O)NC[C@@H]1OC(=O)N2c3cc(F)c(N4C5CCC4CSC5)cc3OC[C@@H]12 | 1.68 µg/mL (≈ 3.97 µM) | > 64 µg/mL |  | 
CS(=O)(=O)NC[C@@H]1OC(=O)N2c3cc(F)c(N4CCSCC4)cc3OC[C@@H]12 | 3.9 µg/mL (≈ 9.34 µM) |  |  | 
NC[C@@H]1OC(=O)N2c3cc(F)c(N4CCSCC4)cc3OC[C@@H]12 (racemic) |  |  |  | MIC [1]: 0.1 µg/mL (≈ 0.295 µM)
O=C(NC[C@@H]1OC(=O)N2c3cc(F)c(N4C5CCC4CSC5)cc3OC[C@@H]12)c1ccncc1 | 2.83 µg/mL (≈ 6.01 µM) | > 64 µg/mL |  | 
O=C1O[C@@H](Cn2ccnn2)[C@@H]2COc3cc(N4CC5(COC5)C4)c(F)cc3N12 | > 32 µg/mL | > 64 µg/mL |  | 
O=C(NC[C@@H]1OC(=O)N2c3cc(F)c(N4CC5(COC5)C4)cc3OC[C@@H]12)C1CCC1 | 4.2 µg/mL (≈ 10.1 µM) |  |  | 
CC(=O)NC[C@@H]1OC(=O)N2c3cc(F)c(N4CCC(F)(F)CC4)cc3OC[C@@H]12 | 0.91 µg/mL (≈ 2.28 µM) |  | 4.99 | 
CC(C)C(=O)NC[C@@H]1OC(=O)N2c3cc(F)c(N4C5CCC4CSC5)cc3OC[C@@H]12 | 1.48 µg/mL (≈ 3.4 µM) | > 64 µg/mL |  | 
CC(=O)NC[C@H]1OC(=O)N2c3cc(F)c(N4CCSCC4)cc3OC[C@H]12 | > 32 µg/mL |  |  | 
COC(=O)NC[C@@H]1OC(=O)N2c3cc(F)c(N4CCSCC4)cc3OC[C@@H]12 | 0.03 µg/mL (≈ 0.0755 µM) |  | < 4.00 | remaining at 0.5 h, 1 µM [3]: 3.59%; Stabilty [4]: Stable
CC(=O)NC[C@@H]1OC(=O)N2c3cc(F)c(N4CC5(COC5)C4)cc3OC[C@@H]12 | 3.92 µg/mL (≈ 10.4 µM) |  |  | 
CC(=O)OC[C@@H]1OC(=O)N2c3cc(F)c(N4CCSCC4)cc3OC[C@@H]12 | > 1 µg/mL |  |  | 
O=C(NC[C@@H]1OC(=O)N2c3cc(F)c(N4CCSCC4)cc3OC[C@@H]12)C1CC1 | 0.03 µg/mL (≈ 0.0736 µM) |  | < 4.00 | remaining at 0.5 h, 1 µM [3]: 15%; Stabilty [4]: Stable
O=C1O[C@@H](Cn2ccnn2)[C@@H]2COc3cc(N4CCSCC4)c(F)cc3N12 | 0.23 µg/mL (≈ 0.588 µM) |  | < 4.00 | remaining at 0.5 h, 1 µM [3]: 21.7%; Stabilty [4]: Stable
CC(=O)N(C[C@@H]1OC(=O)N2c3cc(F)c(N4CCSCC4)cc3OC[C@@H]12)C(C)=O | 0.34 µg/mL (≈ 0.803 µM) | > 64 µg/mL |  | 
O=C(NC[C@@H]1OC(=O)N2c3cc(F)c(N4CCSCC4)cc3OC[C@@H]12)c1cnccn1 | 0.12 µg/mL (≈ 0.269 µM) | 40.7 µg/mL (≈ 91.3 µM) | < 4.00 | remaining at 0.5 h, 1 µM [3]: 6.85%; Stabilty [4]: Stable
CC(=O)NC[C@@H]1OC(=O)N2c3cc(F)c(N4CCS(=O)(=O)CC4)cc3OC[C@@H]12 | 0.93 µg/mL (≈ 2.25 µM) |  | 4.59 | half-life [6]: 7.64 h; Tmax [7]: 1 h; Cmax [8]: 118 ng/mL; AUC(0-t) [9]: 1250 ng·h/mL; AUC(0-inf) [10]: 1480 ng·h/mL; MRT last [11]: 10.3 h; MRT inf [12]: 14.3 h
O=C1O[C@@H](CO)[C@H]2COc3cc(N4CCSCC4)c(F)cc3N12 (racemic) | > 32 µg/mL |  |  | 
